In ChEMBL document CHEMBL5058577, “EUbOPEN Chemogenomics Library 2 (Multiplex)” (2022):

Tested on: U2OS
Test: Multiplex assay against U2OS
Assay type: toxicity, cell-based
Conditions: human
Summary of the method: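 Tubulin, mitochondrial-mass and membrane-permeability phenotypes are per cents of healthy-nucleus cells. Cells were gated by CellPathfinder machine learning into Hoechst high-intensity objects or normal cells, normal cells into healthy, pyknosed or fragmented nuclei, and pyknosed cells into mitotic or apoptotic. Before that, live cells stained at seeding with Hoechst33342, BioTracker Green Microtubule Cytoskeleton Dye, MitoTracker Red and Annexin V Alexa Fluor 680 were imaged on a CQ1 microscope at 37°C and 5% CO2 after compound addition.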

[1] = 12 h, 1 µM, compound concentration 1 uM, replicate 1
[2] = 12 h, 1 µM, compound concentration 1 uM, replicate 2
[3] = 12 h, 10 µM, compound concentration 10 uM, replicate 1
[4] = 12 h, 10 µM, compound concentration 10 uM, replicate 2
[5] = 24 h, 1 µM, compound concentration 1 uM, replicate 1
[6] = 24 h, 1 µM, compound concentration 1 uM, replicate 2
[7] = 24 h, 10 µM, compound concentration 10 uM, replicate 1
[8] = 24 h, 10 µM, compound concentration 10 uM, replicate 2
[9] = 48 h, 1 µM, compound concentration 1 uM, replicate 1
[10] = 48 h, 1 µM, compound concentration 1 uM, replicate 2
[11] = 48 h, 10 µM, compound concentration 10 uM, replicate 1
[12] = 48 h, 10 µM, compound concentration 10 uM, replicate 2

## COC[C@@H](c1ccc(C(F)(F)F)cc1)N1CCN(C2(C)CCN(C(=O)c3c(C)ncnc3C)CC2)C[C@@H]1C.O=C(O)/C=C\C(=O)O [VICRIVIROC MALEATE]
[1]
  Population Apoptotic (%): 82%
  Population Fragmented Nuclei (%): 34%
  Population Healthy Nuclei (%): 54%
  Population Hoechst High Intensity Objects (%): 4%
  Population Membrane Permeable-Phenotype (%): 8%
  Population Mitochondria Different-Phenotype (%): 4%
  Population Mitotic Cells (%): 17%
  Population Normal (%): 95%
  Population Pyknosed Nuclei (%): 11%
  Population Tubulin-Different-Phenotype (%): 3%
  Total Cell Count: 261
[2]
  Population Apoptotic (%): 81%
  Population Fragmented Nuclei (%): 21%
  Population Healthy Nuclei (%): 67%
  Population Hoechst High Intensity Objects (%): 2%
  Population Membrane Permeable-Phenotype (%): 11%
  Population Mitochondria Different-Phenotype (%): 14%
  Population Mitotic Cells (%): 18%
  Population Normal (%): 97%
  Population Pyknosed Nuclei (%): 10%
  Population Tubulin-Different-Phenotype (%): 7%
  Total Cell Count: 105
[3]
  Population Apoptotic (%): 86%
  Population Fragmented Nuclei (%): 26%
  Population Healthy Nuclei (%): 65%
  Population Hoechst High Intensity Objects (%): 1%
  Population Membrane Permeable-Phenotype (%): 13%
  Population Mitochondria Different-Phenotype (%): 3%
  Population Mitotic Cells (%): 13%
  Population Normal (%): 98%
  Population Pyknosed Nuclei (%): 8%
  Population Tubulin-Different-Phenotype (%): 3%
  Total Cell Count: 270
[4]
  Population Apoptotic (%): 33%
  Population Fragmented Nuclei (%): 28%
  Population Hoechst High Intensity Objects (%): 2%
  Population Membrane Permeable-Phenotype (%): 5%
  Population Mitochondria Different-Phenotype (%): 6%
  Population Mitotic Cells (%): 66%
  Population Normal (%): 97%
  Population Pyknosed Nuclei (%): 6%
  Population Tubulin-Different-Phenotype (%): 6%
  Total Cell Count: 91
[5]
  Population Apoptotic (%): 77%
  Population Fragmented Nuclei (%): 25%
  Population Healthy Nuclei (%): 67%
  Population Hoechst High Intensity Objects (%): 3%
  Population Membrane Permeable-Phenotype (%): 5%
  Population Mitochondria Different-Phenotype (%): 3%
  Population Mitotic Cells (%): 22%
  Population Normal (%): 96%
  Population Pyknosed Nuclei (%): 7%
  Population Tubulin-Different-Phenotype (%): 2%
  Total Cell Count: 301
[6]
  Population Apoptotic (%): 93%
  Population Fragmented Nuclei (%): 20%
  Population Healthy Nuclei (%): 64%
  Population Hoechst High Intensity Objects (%): 4%
  Population Membrane Permeable-Phenotype (%): 10%
  Population Mitochondria Different-Phenotype (%): 14%
  Population Mitotic Cells (%): 6%
  Population Normal (%): 95%
  Population Pyknosed Nuclei (%): 15%
  Population Tubulin-Different-Phenotype (%): 10%
  Total Cell Count: 111
[7]
  Population Apoptotic (%): 80%
  Population Fragmented Nuclei (%): 25%
  Population Healthy Nuclei (%): 68%
  Population Hoechst High Intensity Objects (%): 1%
  Population Membrane Permeable-Phenotype (%): 3%
  Population Mitochondria Different-Phenotype (%): 3%
  Population Mitotic Cells (%): 19%
  Population Normal (%): 98%
  Population Pyknosed Nuclei (%): 6%
  Population Tubulin-Different-Phenotype (%): 2%
  Total Cell Count: 326
[8]
  Population Apoptotic (%): 83%
  Population Membrane Permeable-Phenotype (%): 4%
  Population Mitochondria Different-Phenotype (%): 2%
  Population Mitotic Cells (%): 16%
  Population Tubulin-Different-Phenotype (%): 7%
  Total Cell Count: 99
[9]
  Population Apoptotic (%): 78%
  Population Fragmented Nuclei (%): 20%
  Population Healthy Nuclei (%): 68%
  Population Hoechst High Intensity Objects (%): 3%
  Population Membrane Permeable-Phenotype (%): 3%
  Population Mitochondria Different-Phenotype (%): 2%
  Population Mitotic Cells (%): 21%
  Population Normal (%): 96%
  Population Pyknosed Nuclei (%): 10%
  Population Tubulin-Different-Phenotype (%): 1%
  Total Cell Count: 416
[10]
  Population Apoptotic (%): 93%
  Population Fragmented Nuclei (%): 25%
  Population Healthy Nuclei (%): 62%
  Population Hoechst High Intensity Objects (%): 1%
  Population Membrane Permeable-Phenotype (%): 13%
  Population Mitochondria Different-Phenotype (%): 11%
  Population Mitotic Cells (%): 6%
  Population Normal (%): 98%
  Population Pyknosed Nuclei (%): 11%
  Population Tubulin-Different-Phenotype (%): 10%
  Total Cell Count: 142
[11]
  Population Apoptotic (%): 80%
  Population Fragmented Nuclei (%): 19%
  Population Healthy Nuclei (%): 70%
  Population Hoechst High Intensity Objects (%): 2%
  Population Membrane Permeable-Phenotype (%): 3%
  Population Mitochondria Different-Phenotype (%): 2%
  Population Mitotic Cells (%): 20%
  Population Normal (%): 97%
  Population Pyknosed Nuclei (%): 9%
  Population Tubulin-Different-Phenotype (%): 1%
  Total Cell Count: 437
[12]
  Population Apoptotic (%): 93%
  Population Fragmented Nuclei (%): 18%
  Population Healthy Nuclei (%): 68%
  Population Hoechst High Intensity Objects (%): 5%
  Population Mitochondria Different-Phenotype (%): 6%
  Population Mitotic Cells (%): 6%
  Population Normal (%): 94%
  Population Pyknosed Nuclei (%): 12%
  Population Tubulin-Different-Phenotype (%): 6%
  Total Cell Count: 140
